This is an account of results in ChEMBL document CHEMBL1150651, “Cholestane glycosides from the bulbs of Ornithogalum thyrsoides and their cytotoxic activity against HL-60 leukemia cells” (J Nat Prod, 2002).

Converted amounts (≈) assume the structure as drawn.

The experiment concerns HL-60. Briefly: Cytotoxicity against human HL60 cells after 72 hrs by MTT assay. It counts as functional, cell-based. To be noted: HL-60, 72 h. The gist of the method: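 HL-60 cells (JCRB 0085) grown in RPMI 1640 with heat-inactivated 10% FBS, L-glutamine, penicillin and streptomycin. Seeded at 4 × 10^4 cells/mL and preincubated 24 h at 37 °C in 5% CO2. Sample added in EtOH-H2O (1:1) at final 0.00001-10 µg/mL; vehicle in control wells. After 72 h, MTT (5 mg/mL in PBS) added for 4 h. Formazan dissolved in DMSO, absorbance read at 550 nm.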
For orientation: Tetrazolium dyes change colour on reduction, which living cells bring about.
Take `COc1ccc(C(=O)O[C@H]2[C@H](O[C@@H]3[C@@H](OC(C)=O)[C@H](O[C@H]4C[C@H]5[C@@H]6CC=C7C[C@@H](O[C@@H]8O[C@H](CO)[C@@H](O)[C@H](O)[C@H]8O)CC[C@]7(C)[C@H]6CC[C@]5(C)[C@@]4(O)[C@H](C)C(=O)CCC(C)C)OC[C@@H]3O)OC[C@@H](O)[C@@H]2O)cc1OC`: the IC50 stood at 0.00013 µg/mL (≈ 0.000122 µM).

As for `CC(=O)O[C@H]1[C@H](O[C@H]2C[C@H]3[C@@H]4CC=C5C[C@@H](O[C@@H]6O[C@H](CO)[C@@H](O)[C@H](O)[C@H]6O)CC[C@]5(C)[C@H]4CC[C@]3(C)[C@@]2(O)[C@H](C)C(=O)CCC(C)C)OC[C@H](O)[C@@H]1O[C@@H]1OC[C@@H](O)[C@H](O)[C@H]1O`, 0.013 µg/mL (≈ 0.0144 µM) corresponded to half-maximal inhibition (IC50).

On to `CC(=O)O[C@H]1[C@H](O[C@H]2C[C@H]3[C@@H]4CC=C5C[C@@H](O[C@@H]6O[C@H](CO[C@@H]7O[C@H](CO)[C@@H](O)[C@H](O)[C@H]7O)[C@@H](O)[C@H](O)[C@H]6O)CC[C@]5(C)[C@H]4CC[C@]3(C)[C@@]2(O)[C@H](C)C(=O)CCC(C)C)OC[C@H](O)[C@@H]1O[C@@H]1OC[C@@H](O)[C@H](O)[C@H]1O`, for which the IC50 is more than 10 µg/mL.

`COc1cc(C(=O)O[C@H]2[C@H](O[C@@H]3[C@@H](OC(C)=O)[C@H](O[C@H]4C[C@H]5[C@@H]6CC=C7C[C@@H](O[C@@H]8O[C@H](CO[C@@H]9O[C@H](CO)[C@@H](O)[C@H](O)[C@H]9O)[C@@H](O)[C@H](O)[C@H]8O)CC[C@]7(C)[C@H]6CC[C@]5(C)[C@@]4(O)[C@H](C)C(=O)CCC(C)C)OC[C@@H]3O)OC[C@@H](O)[C@@H]2O)cc(OC)c1OC` returned an IC50 of 0.7 µg/mL (≈ 0.557 µM).

As to `COc1ccc(C(=O)O[C@H]2[C@H](O[C@@H]3[C@@H](OC(C)=O)[C@H](O[C@H]4C[C@H]5[C@@H]6CC=C7C[C@@H](O[C@@H]8O[C@H](CO[C@@H]9O[C@H](CO)[C@@H](O)[C@H](O)[C@H]9O)[C@@H](O)[C@H](O)[C@H]8O)CC[C@]7(C)[C@H]6CC[C@]5(C)[C@@]4(O)[C@H](C)C(=O)CCC(C)C)OC[C@@H]3O)OC[C@@H](O)[C@@H]2O)cc1OC`, inhibition was half-maximal at 0.81 µg/mL (≈ 0.66 µM) (IC50).

`COc1cc(C(=O)O[C@H]2[C@H](O[C@@H]3[C@@H](OC(C)=O)[C@H](O[C@H]4C[C@H]5[C@@H]6CC=C7C[C@@H](O[C@@H]8O[C@H](CO)[C@@H](O)[C@H](O)[C@H]8O)CC[C@]7(C)[C@H]6CC[C@]5(C)[C@@]4(O)[C@H](C)C(=O)CCC(C)C)OC[C@@H]3O)OC[C@@H](O)[C@@H]2O)cc(OC)c1OC`: half-maximal inhibition (IC50) required 0.00016 µg/mL (≈ 0.000146 µM).

As to `CC(C)CCC(=O)[C@@H](C)[C@@]1(O)[C@@H](O[C@@H]2OC[C@H](O)[C@H](O)[C@H]2O)C[C@H]2[C@@H]3CC=C4C[C@@H](O[C@@H]5O[C@H](CO)[C@@H](O)[C@H](O)[C@H]5O)CC[C@]4(C)[C@H]3CC[C@@]21C`, the half-maximal inhibitory concentration (IC50) turned out to be 0.12 µg/mL (≈ 0.165 µM).

Broadly, the IC50 is the concentration needed to halve the response being measured. High values mean a need for much substance, low ones inhibition by little substance.
